Data taken from ChEMBL document CHEMBL3745658, “An Orally Bioavailable, Indole-3-glyoxylamide Based Series of Tubulin Polymerization Inhibitors Showing Tumor Growth Inhibition in a Mouse Xenograft Model of Head and Neck Cancer” (J Med Chem, 2015).
pEC50: −log10 of the molar value. Converted amounts (≈) assume the structure as drawn. The source made the active and inactive calls. The calls are words filed in the database; no cut-off is given here.

Legend:
Tubulin (Sus scrofa) [1] = biological target: T1, Tubulin (Sus scrofa) (UniProt P02554+P02550); assay: (§1) Displacement of [3H]-colchicine from biotinylated porcine tubulin after 2 hrs by competitive binding assay; assay type: protein assay
Outline: (§2)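 Biotinylated porcine tubulin (750 ng/well) with 0.1 μM [3H]-colchicine and test compound in G-PEM with 1 mM GTP, 3% DMSO, duplicate wells, 2 h at 37 °C. Streptavidin SPA beads then added for 45 min at 37 °C. Nonspecific binding taken with 1000-fold unlabeled excess. IC50 from seven-point semilog curves, four-parameter fit.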

Tubulin (Sus scrofa) [2] = biological target: T1, Tubulin (Sus scrofa); assay: Displacement of [3H]-vinblastine from biotinylated porcine tubulin after 15 mins by competitive binding assay; assay type: protein assay
Outline: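 Biotinylated porcine tubulin, 0.2 μM [3H]-vinblastine, SPA beads and test compound combined together in G-PEM with 1 mM GTP, 3% DMSO, duplicate wells, 15 min at rt before counting. Nonspecific binding taken with 1000-fold unlabeled excess. IC50 from seven-point semilog curves, four-parameter fit.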

[3] = Apparent permeability from apical to basolateral side in human Caco2 cells at 10 uM at pH 7.4 after 60 mins by mass spectrometry; details: Caco-2, pH 7.4
SK-MEL-28 = assay: Cytotoxicity against human SK-MEL-28 cells assessed as reduction in cell viability after 72 hrs by MTT assay; assay type: functional, cell-based
Outline: (§3)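 Cells plated at an appropriate density and left 24 h to attach, then dosed in triplicate with compound diluted from 10 mM DMSO stocks into full growth medium (added at 2× final concentration). After 72 h, cells PBS-washed and given MTT (0.5 mg/mL in PBS) for 45−60 min. Formazan dissolved in 0.1 M HCl/2-propanol, A570 read (650 nm reference). Viability normalised to DMSO control; LC50 by nonlinear regression.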

[4] = Efflux ratio of apparent permeability from basolateral to apical side over apical to basolateral side in human Caco2 cells; details: Caco-2
[5] = Metabolic stability in CD-1 mouse liver microsomes assessed as half life at 1 uM preincubated for 5 mins before addition of NADPH by LC-MS/MS method; assay type: ADME
FaDu [6] = assay: Cytotoxicity against human FADU multicellular tumor spheroid assessed as induction of spheroid disruption incubated for 7 days by light microscopy; assay type: functional, cell-based; details: 168 h
Outline: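 Monocultured FaDu spheroids dosed over a concentration range and imaged at 0, 2, 4 and 7 days post-dosing. Volume followed over time, fragmentation scored at the 7-day end point, and EC50 for disruption derived from 7-day dose–response plots. Two independent experiments, mean ± SEM.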

FaDu [7] = assay: Induction of microtubule disruption in human FADU cells assessed as multipolarization of spindle at 30 nM after 24 hrs by immunofluorescence staining method; assay type: functional, cell-based
Outline: (§4)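 FaDu cells grown on coverslips (15000/well) for 24 h, then exposed to compound for 24 h. Unassembled tubulin was extracted with PHEM/0.5% Triton X-100/10 μM paclitaxel for 3 min. Cells were fixed in PHEM with 8% paraformaldehyde and 0.3% glutaraldehyde on ice, blocked, then stained with FITC anti-α-tubulin (DM1A) and DAPI. Confocal z-stacks were taken at 100×.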

Tubulin (Sus scrofa) [8] = biological target: T1, Tubulin (Sus scrofa); assay: Displacement of [3H]-paclitaxel from biotinylated porcine tubulin after 25 mins by competitive binding assay; assay type: protein assay
Outline: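 Biotinylated porcine tubulin precoupled to SPA beads for 30 min at 4 °C, then 0.05 μM [3H]-paclitaxel and test compound added in G-PEM with 1 mM GTP, 3% DMSO, duplicate wells, 25 min at rt. Nonspecific binding taken with 1000-fold unlabeled excess. IC50 from seven-point semilog curves, four-parameter fit.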

FaDu [9] = assay: Cytotoxicity against human FADU multicellular tumor spheroid assessed as effect on normal spheroid growth at 1 uM incubated for 2 to 3 days by light microscop; assay type: cell-based
Outline: (§5)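 FaDu monoculture spheroids were dosed once and imaged at 0, 2, 4 and 7 days after dosing. Fragmentation and growth were judged against untreated spheroids.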

FaDu [10] = assay: Cytotoxicity against human FADU cells assessed as reduction in cell viability after 72 hrs by MTT assay; assay type: functional; details: read-out: LC50 (the source's name)
FaDu [11] = assay: Antitumor activity against human FADU cells xenografted in CD-1 mouse assessed as inhibition of tumor growth at 10 mg/kg, po qd for 10 days measured at 13 and 15 days; assay type: functional, organism-based
Outline: (§6)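 FaDu xenografts established in mice before dosing; compound given by oral gavage once daily for 10 days. Tumor volume was followed over time and compared with a vehicle control group, with significance assessed at days 3, 6, 9, 13 and 15. Body weight and survival were also recorded.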

[12] = Solubility in 2% DMSO containing 50 mM potassium phosphate buffer solution pH 7.4 at 10 uM by dynamic light scattering method; details: pH 7.4, 10 µM
FaDu [13] = assay: Induction of microtubule disruption in human FADU cells at 150 nM after 24 hrs by immunofluorescence staining method; assay type: functional, cell-based; outline: as §4
SCC-4 = assay: Cytotoxicity against human SCC4 cells assessed as reduction in cell viability after 72 hrs by MTT assay; assay type: functional, cell-based; outline: as §3
FaDu [14] = assay: Cytotoxicity against human FADU multicellular tumor spheroid assessed as dispersion of cells from the spheroid at 1 uM incubated for 2 to 7 days by light microscopy; assay type: functional, cell-based; outline: as §5
Tubulin [15] = biological target: T2, Tubulin (Sus scrofa, UniProt P02554+P02550); assay: Inhibition of porcine brain tubulin polymerization assessed as reduction in GTP-induced microtubule assembly after 60 mins by OD340 method
FaDu [16] = assay: Selectivity index, ratio of EC50 for cell cycle arrest in human FADU cells to LC50 for cytotoxicity against human FADU cells; assay type: functional
Outline: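 G2/M arrest EC50 came from a 24 h dose–response of propidium iodide flow cytometry in FaDu cells. It was compared with the LC50 from a 72 h MTT assay in FaDu cells (triplicate wells, A570, viability relative to DMSO, nonlinear regression).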

SH-SY5Y = assay: Cytotoxicity against human SH-SY5Y cells assessed as reduction in cell viability after 72 hrs by MTT assay; assay type: functional, cell-based; outline: as §3
Tubulin [17] = biological target: T2, Tubulin; assay: as §1; assay type: protein assay; outline: as §2
MES-SA/Dx5 = assay: Cytotoxicity against multidrug resistant human MES-SA/Dx5 cells assessed as reduction in cell viability after 72 hrs by MTT assay; assay type: functional, cell-based; outline: as §3
FaDu [18] = assay: Antitumor activity against human FADU cells xenografted in CD-1 mouse assessed as inhibition of tumor growth at 10 mg/kg, po qd for 10 days measured at 3 to 9 days; assay type: functional, organism-based; outline: as §6
[19] = Solubility in 2% DMSO containing 50 mM potassium phosphate buffer solution at pH 7.4 by dynamic light scattering method; details: 50 mM potassium phosphate buffer with 2% DMSO
MES-SA = assay: Cytotoxicity against human MES-SA cells assessed as reduction in cell viability after 72 hrs by MTT assay; assay type: functional, cell-based; outline: as §3
FaDu [20] = assay: Cell cycle arrest in human FADU cells assessed as accumulation at G2/M phase after 24 hrs by propidium iodide staining-based flow cytometry; assay type: functional
Outline: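 FaDu cells seeded at 10^5/well, attached overnight, then exposed to compound in full growth medium at 37 °C for 24 h. Cells were trypsinized, fixed in ice-cold 70% ethanol, treated with RNase A (100 μg/mL), stained overnight in the dark with propidium iodide (50 μg/mL), and analysed by flow cytometry with at least 10000 events per sample.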

[21] = Aqueous solubility of the compound by UV-HPLC
Tubulin (Sus scrofa) [22] = biological target: T1, Tubulin (Sus scrofa); assay: Potency index, ratio of vincristine IC50 to docetaxel IC50 for displacement of [3H]-paclitaxel from biotinylated porcine tubulin; assay type: protein assay
[23] = Solubility in 2% DMSO containing 50 mM potassium phosphate buffer solution pH 7.4 at 1 uM by dynamic light scattering method; assay type: physicochemical; details: pH 7.4, 1 µM

## COc1cc([C@@H]2c3cc4c(cc3[C@H](O)[C@H]3COC(=O)[C@H]23)OCO4)cc(OC)c1OC
Tubulin (Sus scrofa) [1]
  Activity: Active

## COc1ccc(NC(=O)C(=O)c2cn(CC3CCCO3)c3ccccc23)cn1 (configuration not stated)
Tubulin (Sus scrofa) [2]
  Activity: Active
[3]
  Papp A→B at 1 h, 10 µM: 35 ×10⁻⁶ cm/s
SK-MEL-28
  Activity: Active
[4]
  efflux ratio: 0.7
[5]
  half-life at 1 µM: 34 min
FaDu [6]
  pEC50: 7.11
FaDu [7]
  Activity: Active
Tubulin (Sus scrofa) [8]
  Activity: inactive
FaDu [9]
  Activity: Non-toxic
FaDu [10]
  CC50: 31 nM
FaDu [11]
  Activity: Active
[12]
  solubility: soluble
FaDu [13]
  Activity: Active
SCC-4
  Activity: Active
FaDu [14]
  Activity: Active
Tubulin [15]
  IC50: 8300 nM
FaDu [16]
  Ratio: 5
SH-SY5Y
  Activity: Active
Tubulin [17]
  IC50: 420 nM
MES-SA/Dx5
  Activity: Active
FaDu [18]
  TGI: Active
[19]
  solubility kinetic: 10 µM (≈ 3.79 µg/mL)
MES-SA
  Activity: Active
FaDu [20]
  Activity: Dose-dependent effect
  pEC50: 6.80

## COCCn1cc(C(=O)C(=O)Nc2ccc(OC)nc2)c2cccnc21
Tubulin (Sus scrofa) [2]
  Activity: inactive
SK-MEL-28
  Activity: Active
Tubulin (Sus scrofa) [8]
  Activity: inactive
FaDu [10]
  CC50: 27 nM
SCC-4
  Activity: Active
Tubulin [15]
  IC50: 2600 nM
SH-SY5Y
  Activity: Active
Tubulin [17]
  IC50: 940 nM
MES-SA/Dx5
  Activity: Active
MES-SA
  Activity: Active

## COCCn1cc(C(=O)C(=O)Nc2ccc(OC)nc2)c2ccccc21
SK-MEL-28
  Activity: Active
[5]
  half-life at 1 µM: 11 min
FaDu [10]
  CC50: 17 nM
SCC-4
  Activity: Active
SH-SY5Y
  Activity: Active
MES-SA/Dx5
  Activity: Active
MES-SA
  Activity: Active

## CC(=O)O[C@@]12CO[C@@H]1C[C@H](O)[C@@]1(C)C(=O)[C@H](O)C3=C(C)[C@@H](OC(=O)[C@H](O)[C@@H](NC(=O)OC(C)(C)C)c4ccccc4)C[C@@](O)([C@@H](OC(=O)c4ccccc4)[C@H]21)C3(C)C
Tubulin (Sus scrofa) [2]
  Activity: Active
Tubulin (Sus scrofa) [8]
  Activity: Active
Tubulin (Sus scrofa) [1]
  Activity: inactive

## COc1ccc(NC(=O)C(=O)c2cn(C(C)C)c3ccccc23)cn1
Tubulin (Sus scrofa) [2]
  Activity: Active
[3]
  Papp A→B at 1 h, 10 µM: 19.8 ×10⁻⁶ cm/s
[4]
  efflux ratio: 1.4
[5]
  half-life at 1 µM: 5 min
Tubulin (Sus scrofa) [8]
  Activity: inactive
FaDu [10]
  CC50: 85 nM
[12]
  solubility: soluble
[21]
  solubility: 10 µM (≈ 3.37 µg/mL)
Tubulin [15]
  IC50: 14900 nM
Tubulin [17]
  IC50: 1600 nM
[19]
  solubility kinetic: 20 µM (≈ 6.75 µg/mL)

## COc1ncc(NC(=O)C(=O)c2cn(C(C)C)c3ccccc23)cn1
[3]
  Papp A→B at 1 h, 10 µM: 39.8 ×10⁻⁶ cm/s
[4]
  efflux ratio: 1
[5]
  half-life at 1 µM: 5 min
FaDu [10]
  CC50: 171 nM

## COCC(C)(C)n1cc(C(=O)C(=O)Nc2ccc(OC)nc2)c2ccccc21
Tubulin (Sus scrofa) [2]
  Activity: Active
SK-MEL-28
  Activity: Active
[5]
  half-life at 1 µM: 16 min
Tubulin (Sus scrofa) [8]
  Activity: inactive
FaDu [10]
  CC50: 137 nM
[12]
  solubility: soluble
SCC-4
  Activity: Active
Tubulin [15]
  IC50: 7800 nM
SH-SY5Y
  Activity: Active
Tubulin [17]
  IC50: 2500 nM
MES-SA/Dx5
  Activity: Active
[19]
  solubility kinetic: 10 µM (≈ 3.81 µg/mL)
MES-SA
  Activity: Active

## CC[C@]1(O)C[C@H]2CN(CCc3c([nH]c4ccccc34)[C@@](C(=O)OC)(c3cc4c(cc3OC)N(C=O)[C@H]3[C@@](O)(C(=O)OC)[C@H](OC(C)=O)[C@]5(CC)C=CCN6CC[C@]43[C@@H]65)C2)C1
Tubulin (Sus scrofa) [2]
  Activity: Active
Tubulin (Sus scrofa) [22]
  Ratio IC50: 2
Tubulin (Sus scrofa) [8]
  Activity: Active
Tubulin (Sus scrofa) [1]
  Activity: inactive

## O=C(Nc1ccncc1)C(=O)c1cn(Cc2ccc(Cl)cc2)c2ccccc12 [INDIBULIN]
SK-MEL-28
  Activity: Active
FaDu [10]
  CC50: 32 nM
[23]
  solubility: Insoluble
[12]
  solubility: Insoluble
SCC-4
  Activity: Active
[21]
  solubility: ≤ 1 µM
SH-SY5Y
  Activity: Active
MES-SA/Dx5
  Activity: Active
MES-SA
  Activity: Active
